Source: ChEMBL document CHEMBL1914423, “New imidazo[2,1-b]thiazole derivatives: synthesis, in vitro anticancer evaluation, and in silico studies” (Eur J Med Chem, 2011)

What was measured:
Format in all cases: functional
SK-MEL-5 = assay: Anticancer activity against human SK-MEL-5 cells assessed as cell growth at 10^-5 M after 48 hrs by SRB assay; settings: SK-MEL-5, 48 h, read-out: Activity
NCI-H322M = assay: Anticancer activity against human NCI-H322M cells assessed as cell growth at 10^-5 M after 48 hrs by SRB assay; settings: read-out: Activity
MCF7 = assay: Anticancer activity against human MCF7 cells assessed as cell growth at 10^-5 M after 48 hrs by SRB assay; settings: MCF7, 48 h, read-out: Activity
Outline: (§1)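 NCI-60 single-dose screen at one concentration. Cells grown in RPMI 1640 with 5% FBS and 2 mM L-glutamine, plated at 5000–40,000 cells/well, and pre-incubated 24 h at 37 °C in 5% CO2 before DMSO-dissolved drug was added. Cells fixed with TCA, SRB-stained, absorbance read at 515 nm. Percent growth calculated against time-zero and untreated control plates.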

T47D = assay: Anticancer activity against human T47D cells assessed as cell growth at 10^-5 M after 48 hrs by SRB assay; settings: read-out: Activity
Outline: (§2)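 NCI-60 single-dose screen: cells in RPMI 1640 with 5% FBS and 2 mM L-glutamine, plated at 5000–40,000 cells/well by doubling time, and preincubated 24 h at 37 °C. Compound given at one concentration from DMSO stock. Cells TCA-fixed and SRB-stained, absorbance at 515 nm. Percent growth relative to time-zero and untreated controls; inhibition % = 100 − growth %.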

OVCAR-4 = assay: Anticancer activity against human OVCAR4 cells assessed as cell growth at 10^-5 M after 48 hrs by SRB assay; settings: OVCAR-4, 48 h, read-out: Activity
A549 = assay: Anticancer activity against human A549 cells assessed as cell growth at 10^-5 M after 48 hrs by SRB assay; settings: A549, 48 h, read-out: Activity; outline: as §1
NCI-H522 = assay: Anticancer activity against human NCI-H522 cells assessed as cell growth at 10^-5 M after 48 hrs by SRB assay; settings: NCI-H522, 48 h, read-out: Activity
SNB-19 = assay: Anticancer activity against human SNB19 cells assessed as cell growth at 10^-5 M after 48 hrs by SRB assay; settings: SNB-19, 48 h, read-out: Activity
HCT-116 = assay: Anticancer activity against human HCT116 cells assessed as cell growth at 10^-5 M after 48 hrs by SRB assay; settings: HCT-116, 48 h, read-out: Activity; outline: as §1
MDA-MB-468 = assay: Anticancer activity against human MDA-MB-468 cells assessed as cell growth at 10^-5 M after 48 hrs by SRB assay; settings: MDA-MB-468, 48 h, read-out: Activity
HOP-62 = assay: Anticancer activity against human HOP62 cells assessed as cell growth at 10^-5 M after 48 hrs by SRB assay; settings: HOP-62, 48 h, read-out: Activity; outline: as §1
NCI-H23 = assay: Anticancer activity against human NCI-H23 cells assessed as cell growth at 10^-5 M after 48 hrs by SRB assay; settings: NCI-H23, 48 h, read-out: Activity
UO-31 = assay: Anticancer activity against human UO31 cells assessed as cell growth at 10^-5 M after 48 hrs by SRB assay; settings: UO-31, 48 h, read-out: Activity; outline: as §2
SK-MEL-2 = assay: Anticancer activity against human SK-MEL-2 cells assessed as cell growth at 10^-5 M after 48 hrs by SRB assay; settings: SK-MEL-2, 48 h, read-out: Activity
SW-620 = assay: Anticancer activity against human SW620 cells assessed as cell growth at 10^-5 M after 48 hrs by SRB assay; settings: SW-620, 48 h, read-out: Activity; outline: as §2
MDA-MB-231 = assay: Anticancer activity against human MDA-MB-231 cells assessed as cell growth at 10^-5 M after 48 hrs by SRB assay; settings: MDA-MB-231, 48 h, read-out: Activity; outline: as §1
UACC-62 = assay: Anticancer activity against human UACC62 cells assessed as cell growth at 10^-5 M after 48 hrs by SRB assay; settings: UACC-62, 48 h, read-out: Activity; outline: as §2
M14 = assay: Anticancer activity against human M14 cells assessed as cell growth at 10^-5 M after 48 hrs by SRB assay; settings: M14, 48 h, read-out: Activity; outline: as §1
NCI-H460 = assay: Anticancer activity against human NCI-H460 cells assessed as cell growth at 10^-5 M after 48 hrs by SRB assay; settings: NCI-H460, 48 h, read-out: Activity
IGROV-1 = assay: Anticancer activity against human IGROV1 cells assessed as cell growth at 10^-5 M after 48 hrs by SRB assay; settings: IGROV-1, 48 h, read-out: Activity; outline: as §1
RXF 393 = assay: Anticancer activity against human RXF393 cells assessed as cell growth at 10^-5 M after 48 hrs by SRB assay; settings: RXF 393, 48 h, read-out: Activity
SR = assay: Anticancer activity against human SR cells assessed as cell growth at 10^-5 M after 48 hrs by SRB assay; settings: read-out: Activity; outline: as §2
HT-29 = assay: Anticancer activity against human HT-29 cells assessed as cell growth at 10^-5 M after 48 hrs by SRB assay; settings: HT-29, 48 h, read-out: Activity; outline: as §1
BT-549 = assay: Anticancer activity against human BT549 cells assessed as cell growth at 10^-5 M after 48 hrs by SRB assay; settings: BT-549, 48 h, read-out: Activity; outline: as §1
MOLT-4 = assay: Anticancer activity against human MOLT4 cells assessed as cell growth at 10^-5 M after 48 hrs by SRB assay; settings: MOLT-4, 48 h, read-out: Activity
NCI/ADR-RES = assay: Anticancer activity against human NCI/ADR-RES cells assessed as cell growth at 10^-5 M after 48 hrs by SRB assay; settings: read-out: Activity
UACC-257 = assay: Anticancer activity against human UACC257 cells assessed as cell growth at 10^-5 M after 48 hrs by SRB assay; settings: UACC-257, 48 h, read-out: Activity; outline: as §2
SF-539 = assay: Anticancer activity against human SF539 cells assessed as cell growth at 10^-5 M after 48 hrs by SRB assay; settings: SF-539, 48 h, read-out: Activity
CCRF-CEM = assay: Anticancer activity against human CCRF-CEM cells assessed as cell growth at 10^-5 M after 48 hrs by SRB assay; settings: read-out: Activity; outline: as §1
EKVX = assay: Anticancer activity against human EKVX cells assessed as cell growth at 10^-5 M after 48 hrs by SRB assay; settings: read-out: Activity; outline: as §1
HOP-92 = assay: Anticancer activity against human HOP92 cells assessed as cell growth at 10^-5 M after 48 hrs by SRB assay; settings: HOP-92, 48 h, read-out: Activity; outline: as §1
COLO 205 = assay: Anticancer activity against human COLO205 cells assessed as cell growth at 10^-5 M after 48 hrs by SRB assay; settings: COLO 205, 48 h, read-out: Activity; outline: as §1

| SMILES | growth at 10 µM (SK-MEL-5) | growth at 10 µM (NCI-H322M) | growth at 10 µM (MCF7) | growth at 10 µM (T47D) | growth at 10 µM (OVCAR-4) | growth at 10 µM (A549) | growth at 10 µM (NCI-H522) | growth at 10 µM (SNB-19) | growth at 10 µM (HCT-116) | growth at 10 µM (MDA-MB-468) | growth at 10 µM (HOP-62) | growth at 10 µM (NCI-H23) | growth at 10 µM (UO-31) | growth at 10 µM (SK-MEL-2) | growth at 10 µM (SW-620) | growth at 10 µM (MDA-MB-231) | growth at 10 µM (UACC-62) | growth at 10 µM (M14) | growth at 10 µM (NCI-H460) | growth at 10 µM (IGROV-1) | other results |
| --- | --- | --- | --- | --- | --- | --- | --- | --- | --- | --- | --- | --- | --- | --- | --- | --- | --- | --- | --- | --- | --- |
| O=C(NCCNc1nccc(-c2c(-c3cccc(O)c3)nc3sccn23)n1)c1ccccc1O | 22.7% | 72.3% | 37% | 61.8% | 96.2% | 43.3% | 29% | 90.2% | 25.9% | 52% | 114% | 57.4% | 34.6% | 13.9% | 77.9% | 48.4% | 0.53% | 16.7% | 57% | 31.6% | growth at 10 µM (RXF 393): 50.9%; growth at 10 µM (SR): 63.2%; growth at 10 µM (HT-29): 49.2%; growth at 10 µM (BT-549): 45.7%; growth at 10 µM (MOLT-4): 46.2%; growth at 10 µM (NCI/ADR-RES): 73.6%; growth at 10 µM (UACC-257): 14.8%; growth at 10 µM (SF-539): 61.9%; growth at 10 µM (CCRF-CEM): 18.9%; growth at 10 µM (EKVX): 66.8%; growth at 10 µM (HOP-92): 59.9%; growth at 10 µM (COLO 205): 66.5% |
| O=C(NCCNc1nccc(-c2c(-c3cccc(O)c3)nc3sccn23)n1)c1cccc(C(F)(F)F)c1 | 52.6% | 103% | 75.3% | 69.5% | 117% | 71.3% | 48.5% | 116% | 74.3% | 70.5% | 114% | 81% | 73.4% | 62.1% | 107% | 76.2% | 3.21% | 17.5% | 85.7% | 62.1% | growth at 10 µM (RXF 393): 79.9%; growth at 10 µM (SR): 97%; growth at 10 µM (HT-29): 81.1%; growth at 10 µM (BT-549): 88%; growth at 10 µM (MOLT-4): 61.5%; growth at 10 µM (NCI/ADR-RES): 98.3%; growth at 10 µM (UACC-257): 14.3%; growth at 10 µM (SF-539): 100%; growth at 10 µM (CCRF-CEM): 37.5%; growth at 10 µM (EKVX): 91.6%; growth at 10 µM (HOP-92): 83.8%; growth at 10 µM (COLO 205): 71.1% |
| O=C(NCCNc1nccc(-c2c(-c3cccc(O)c3)nc3sccn23)n1)c1cc(C(F)(F)F)cc(C(F)(F)F)c1 | 81.6% | 122% | 96.3% | 88.5% | 129% | 92.5% | 97.6% | 123% | 102% | 101% | 118% | 119% | 94.6% | 101% | 117% | 101% | 27.5% | 38.2% | 107% | 93% | growth at 10 µM (RXF 393): 107%; growth at 10 µM (SR): 98.2%; growth at 10 µM (HT-29): 63.1%; growth at 10 µM (BT-549): 108%; growth at 10 µM (MOLT-4): 87.7%; growth at 10 µM (NCI/ADR-RES): 108%; growth at 10 µM (UACC-257): 66.5%; growth at 10 µM (SF-539): 113%; growth at 10 µM (CCRF-CEM): 84.7%; growth at 10 µM (EKVX): 103%; growth at 10 µM (HOP-92): 77.1%; growth at 10 µM (COLO 205): 59.8% |
| O=C(NCCNc1nccc(-c2c(-c3cccc(O)c3)nc3sccn23)n1)c1ccc(N2CCOCC2)c(C(F)(F)F)c1 | 40% | 102% | 58.7% | 60.1% | 105% | 64.1% | 74.4% | 109% | 60.2% | 50.2% | 96.7% | 85.4% | 61.3% | 66.7% | 111% | 64.9% | 5.88% | 19.1% | 66.9% | 54.3% | growth at 10 µM (RXF 393): 57.6%; growth at 10 µM (SR): 76.1%; growth at 10 µM (HT-29): 68.6%; growth at 10 µM (BT-549): 53.8%; growth at 10 µM (MOLT-4): 57%; growth at 10 µM (NCI/ADR-RES): 95.4%; growth at 10 µM (UACC-257): 15.8%; growth at 10 µM (SF-539): 77.8%; growth at 10 µM (CCRF-CEM): 56.9%; growth at 10 µM (EKVX): 74%; growth at 10 µM (HOP-92): 38.9%; growth at 10 µM (COLO 205): 43.4% |
| O=C(NCCNc1nccc(-c2c(-c3cccc(O)c3)nc3sccn23)n1)c1cc(N2CCOCC2)cc(C(F)(F)F)c1 | 58.4% | 107% | 85.4% | 77.7% | 133% | 88.6% | 78.6% | 125% | 78.8% | 94.8% | 136% | 106% | 87.5% | 64.5% | 126% | 74.2% | 8.5% | 22.4% | 96.2% | 80.4% | growth at 10 µM (RXF 393): 77.8%; growth at 10 µM (SR): 97.3%; growth at 10 µM (HT-29): 49.2%; growth at 10 µM (BT-549): 84.8%; growth at 10 µM (MOLT-4): 68.5%; growth at 10 µM (NCI/ADR-RES): 103%; growth at 10 µM (UACC-257): 16.7%; growth at 10 µM (SF-539): 101%; growth at 10 µM (CCRF-CEM): 52.9%; growth at 10 µM (EKVX): 88.6%; growth at 10 µM (HOP-92): 87.7%; growth at 10 µM (COLO 205): 32.7% |
